In ChEMBL document CHEMBL4811253, “Flavonoid-triazolyl hybrids as potential anti-hepatitis C virus agents: Synthesis and biological evaluation” (Eur J Med Chem, 2021):
Active and inactive are the calls of the source. The rule behind the calls is not given here.

What follows are compounds tested on Hepatitis C virus (assay: Antiviral activity against HCV JFH-1 in Huh7 cells infected with supernatant from 3 days compound treated Huh7 cells with HCV JFH-1 infection assessed as reduction in HCV production by measuring viral RNA level measured after 48 hrs post re-infection by RT-PCR analysis). Details: Hepacivirus hominis, Huh-7, time 3.0 day.
Assay type: functional, organism-based
Procedure, shortened: (§1)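 Huh7 cells (1 × 10⁴/well, overnight) infected with HCV at MOI 0.1 for 6 h, virus washed out, then compound for 72 h (single 100 µg/mL screen; or 1, 3, 10, 30 µM dose series). Supernatant used to reinfect fresh Huh7 cells; 48 h later total RNA column-extracted and HCV RNA quantified by real-time RT-PCR. IFNa 10 U/mL as reference.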

SMILES | Activity
CC1(C)C=Cc2cc(C3CC(=O)c4ccc(OCc5cn(Cc6ccc(F)cc6)nn5)cc4O3)ccc2O1 (stereo not drawn) | Dose-Dependent Effect
CC1(C)C=Cc2cc(C3CC(=O)c4ccc(OCc5cn(Cc6ccccc6Cl)nn5)cc4O3)ccc2O1 (stereo not drawn) | Dose-Dependent Effect

Same assay, conditions: JFH-1, Huh-7

SMILES | IC50 [µM]
CC1(C)C=Cc2cc(C3CC(=O)c4ccc(OCc5cn(Cc6ccc(F)cc6)nn5)cc4O3)ccc2O1 (stereo not drawn) | 9
CC1(C)C=Cc2cc(C3CC(=O)c4ccc(OCc5cn(Cc6ccccc6Cl)nn5)cc4O3)ccc2O1 (stereo not drawn) | 5.29

What follows are compounds tested on Huh-7 (assay: Cytotoxicity against human Huh7 cells assessed as reduction in cell viability at 100 ug/ml incubated for 72 hrs by XTT assay). Details: huh-7, 72 h, dose 100 µg/ml.
Assay type: cell-based
Procedure, shortened: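 Huh7 cells (1 × 10⁴/well) seeded overnight, exposed to compound at 100 µg/mL for 72 h; viability by XTT (Cell Proliferation Kit II) per the kit instructions. Cells grown in DMEM with 10% FBS, 37 °C, 5% CO₂.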

SMILES | Activity
CC1(C)C=Cc2cc(C3CC(=O)c4ccc(OCc5cn(Cc6ccccc6)nn5)cc4O3)ccc2O1 (stereo not drawn) | Toxic
CCCCCCCCCn1cc(COc2ccc3c(c2)OC(c2ccc4c(c2)C=CC(C)(C)O4)CC3=O)nn1 (stereo not drawn) | Non-Toxic
CC1(C)C=Cc2cc(C3CC(=O)c4ccc(OCc5cn(Cc6ccncc6)nn5)cc4O3)ccc2O1 (stereo not drawn) | Toxic
CC1(C)C=Cc2cc(C3CC(=O)c4ccc(OCc5cn(Cc6ccc(Br)cc6)nn5)cc4O3)ccc2O1 (stereo not drawn) | Non-Toxic
CC1(C)C=Cc2cc(C3CC(=O)c4ccc(OCc5cn(Cc6cccc(F)c6)nn5)cc4O3)ccc2O1 (stereo not drawn) | Non-Toxic
CC1(C)C=Cc2cc(C3CC(=O)c4ccc(OCc5cn(Cc6cc(Cl)cc(Cl)c6)nn5)cc4O3)ccc2O1 (stereo not drawn) | Non-Toxic
CC1(C)C=Cc2cc(C3CC(=O)c4ccc(O)cc4O3)ccc2O1 (stereo not drawn) | Non-Toxic
COc1cc(Cn2cc(COc3ccc4c(c3)OC(c3ccc5c(c3)C=CC(C)(C)O5)CC4=O)nn2)cc(OC)c1 (stereo not drawn) | Non-Toxic
Cn1cc(COc2ccc3c(c2)OC(c2ccc4c(c2)C=CC(C)(C)O4)CC3=O)nn1 (stereo not drawn) | Non-Toxic
CC1(C)C=Cc2cc(C3CC(=O)c4ccc(OCc5cn(Cc6ccc(C(F)(F)F)cc6)nn5)cc4O3)ccc2O1 (stereo not drawn) | Non-Toxic
CCCCCn1cc(COc2ccc3c(c2)OC(c2ccc4c(c2)C=CC(C)(C)O4)CC3=O)nn1 (stereo not drawn) | Non-Toxic
CC1(C)C=Cc2cc(C3CC(=O)c4ccc(OCc5cn(Cc6ccc(F)cc6)nn5)cc4O3)ccc2O1 (stereo not drawn) | Non-Toxic
COc1cccc(Cn2cc(COc3ccc4c(c3)OC(c3ccc5c(c3)C=CC(C)(C)O5)CC4=O)nn2)c1 (stereo not drawn) | Non-Toxic
Cc1ccc(Cn2cc(COc3ccc4c(c3)OC(c3ccc5c(c3)C=CC(C)(C)O5)CC4=O)nn2)cc1 (stereo not drawn) | Non-Toxic
CC1(C)C=Cc2cc(C3CC(=O)c4ccc(OCc5cn(Cc6ccccc6Cl)nn5)cc4O3)ccc2O1 (stereo not drawn) | Non-Toxic
CCCCn1cc(COc2ccc3c(c2)OC(c2ccc4c(c2)C=CC(C)(C)O4)CC3=O)nn1 (stereo not drawn) | Non-Toxic
CC1(C)C=Cc2cc(C3CC(=O)c4ccc(OCc5cn(Cc6ccc([N+](=O)[O-])cc6)nn5)cc4O3)ccc2O1 (stereo not drawn) | Non-Toxic
CC1(C)C=Cc2cc(C3CC(=O)c4ccc(OCc5cn(Cc6ccccc6F)nn5)cc4O3)ccc2O1 (stereo not drawn) | Non-Toxic
CCCCCCn1cc(COc2ccc3c(c2)OC(c2ccc4c(c2)C=CC(C)(C)O4)CC3=O)nn1 (stereo not drawn) | Non-Toxic
CCn1cc(COc2ccc3c(c2)OC(c2ccc4c(c2)C=CC(C)(C)O4)CC3=O)nn1 (stereo not drawn) | Non-Toxic

These compounds were tested on Hepatitis C virus (assay: Antiviral activity against wild-type HCV infected in human Huh-7 cells assessed as inhibition of viral entry at 10 uM incubated for 24 hrs prior to infection and measured after 48 hrs post infection by RT-PCR). Details: Hepacivirus hominis, JFH-1.

SMILES | Activity
CC1(C)C=Cc2cc(C3CC(=O)c4ccc(OCc5cn(Cc6ccc(F)cc6)nn5)cc4O3)ccc2O1 (stereo not drawn) | Active
CC1(C)C=Cc2cc(C3CC(=O)c4ccc(OCc5cn(Cc6ccccc6Cl)nn5)cc4O3)ccc2O1 (stereo not drawn) | Active

Each compound was assayed on Hepatitis C virus (assay: Antiviral activity against HCV JFH-1 in Huh7 cells infected with supernatant from 3 days at 30 uM of compound treated Huh7 cells with HCV JFH-1 infection assessed as reduction in HCV production by measuring viral RNA level measured after 48 hrs post re-infection by RT-PCR analysis). Details: Hepacivirus hominis, Huh-7, time 120.0 hrs.
Assay type: functional, organism-based
Procedure, shortened: as §1

SMILES | Activity
CC1(C)C=Cc2cc(C3CC(=O)c4ccc(OCc5cn(Cc6ccc(F)cc6)nn5)cc4O3)ccc2O1 (stereo not drawn) | Active
CC1(C)C=Cc2cc(C3CC(=O)c4ccc(OCc5cn(Cc6ccccc6Cl)nn5)cc4O3)ccc2O1 (stereo not drawn) | Active

Each compound was assayed on Hepatitis C virus (assay: Antiviral activity against HCV JFH-1 in Huh7 cells assessed as reduction in NS3 protein expression by Western blotting analysis). Details: Hepacivirus hominis, Huh-7, dose 1-100 µM.
Assay type: functional, organism-based
Procedure, shortened: (§2)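 Huh7 cells treated with compound at 1, 10 and 100 µM (concentrations as stated in text). Lysates in RIPA buffer, heated with Laemmli buffer at 95 °C for 10 min. Western blot probed with anti-NS3 (1/1000), anti-Core (1/3000) and anti-GAPDH (1/1000), HRP secondary antibodies, chemiluminescence detection.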

SMILES | Activity
CC1(C)C=Cc2cc(C3CC(=O)c4ccc(OCc5cn(Cc6ccc(Br)cc6)nn5)cc4O3)ccc2O1 (stereo not drawn) | Dose-Dependent Effect
CC1(C)C=Cc2cc(C3CC(=O)c4ccc(OCc5cn(Cc6ccc(F)cc6)nn5)cc4O3)ccc2O1 (stereo not drawn) | Dose-Dependent Effect
CC1(C)C=Cc2cc(C3CC(=O)c4ccc(OCc5cn(Cc6ccccc6Cl)nn5)cc4O3)ccc2O1 (stereo not drawn) | Dose-Dependent Effect

The compounds below were run on Hepatitis C virus (assay: Antiviral activity against HCV JFH-1 infected in Huh7 cells overexpressing mCherry-NLS-IPS protein at 100 ug/ml pre-infected with virus for 6 hrs followed by compound addition for 72 hrs by fluorescence assay). Details: Hepacivirus hominis, Huh-7, dose 100.0 µg/ml.
Assay type: functional, organism-based
Procedure, shortened: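 Huh7 cells carrying mCherry-NLS-IPS were made by transducing them with a recombinant virus from 293T cells (VSV-G, Pol and mCherry-NLS-IPS1 plasmids). These cells were seeded at 5×10⁴ per well overnight in DMEM with 10% FBS at 37 °C and 5% CO₂, then infected with HCV JFH1 (MOI 1) for 6 h. After washing they were cultured with compound for 72 h, with sofosbuvir as positive control. The readout was microscopic imaging of red fluorescence shifting from cytoplasm to nucleus after NS3/4A cleavage.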

SMILES | Activity
CC1(C)C=Cc2cc(C3CC(=O)c4ccc(OCc5cn(Cc6ccc(Br)cc6)nn5)cc4O3)ccc2O1 (stereo not drawn) | Active
CCCCCn1cc(COc2ccc3c(c2)OC(c2ccc4c(c2)C=CC(C)(C)O4)CC3=O)nn1 (stereo not drawn) | Active
CC1(C)C=Cc2cc(C3CC(=O)c4ccc(OCc5cn(Cc6ccc(F)cc6)nn5)cc4O3)ccc2O1 (stereo not drawn) | Active
CC1(C)C=Cc2cc(C3CC(=O)c4ccc(OCc5cn(Cc6ccccc6Cl)nn5)cc4O3)ccc2O1 (stereo not drawn) | Active
CCCCCCn1cc(COc2ccc3c(c2)OC(c2ccc4c(c2)C=CC(C)(C)O4)CC3=O)nn1 (stereo not drawn) | Active

What follows are compounds tested on Hepatitis C virus (assay: Antiviral activity against HCV JFH-1 infected in Huh7 cells assessed as inhibition of HCV replication at 10 uM after 72 hrs by luciferase reporter gene assay). Details: Hepacivirus hominis, Huh-7.
Assay type: functional, organism-based
Procedure, shortened: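 Huh7 cells transfected with subgenomic JFH1 replicon carrying luciferase (SGR-Luc-JFH1), then treated with compound; luciferase activity in cell extracts read after 72 h.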

SMILES | Activity
CC1(C)C=Cc2cc(C3CC(=O)c4ccc(OCc5cn(Cc6ccc(F)cc6)nn5)cc4O3)ccc2O1 (stereo not drawn) | inactive
CC1(C)C=Cc2cc(C3CC(=O)c4ccc(OCc5cn(Cc6ccccc6Cl)nn5)cc4O3)ccc2O1 (stereo not drawn) | inactive

Each compound was assayed on Hepatitis C virus (assay: Antiviral activity against HCV JFH-1 in Huh7 cells infected with supernatant from 72 hrs at 100 ug/ml compound treated Huh7 cells with HCV JFH-1 infection assessed as inhibition of HCV progeny virus production by measuring viral RNA level measured after 48 hrs post re-infection by RT-PCR analysis). Details: Hepacivirus hominis, Huh-7, dose 100.0 µg/ml, time 120.0 hrs.
Assay type: functional, organism-based
Procedure, shortened: as §1

SMILES | Activity
CC1(C)C=Cc2cc(C3CC(=O)c4ccc(OCc5cn(Cc6ccc(Br)cc6)nn5)cc4O3)ccc2O1 (stereo not drawn) | Active
CCCCCn1cc(COc2ccc3c(c2)OC(c2ccc4c(c2)C=CC(C)(C)O4)CC3=O)nn1 (stereo not drawn) | Active
CC1(C)C=Cc2cc(C3CC(=O)c4ccc(OCc5cn(Cc6ccc(F)cc6)nn5)cc4O3)ccc2O1 (stereo not drawn) | Active
CC1(C)C=Cc2cc(C3CC(=O)c4ccc(OCc5cn(Cc6ccccc6Cl)nn5)cc4O3)ccc2O1 (stereo not drawn) | Active
CCCCCCn1cc(COc2ccc3c(c2)OC(c2ccc4c(c2)C=CC(C)(C)O4)CC3=O)nn1 (stereo not drawn) | Active

What follows are compounds tested on Hepatitis C virus (assay: Antiviral activity against HCV JFH-1 in Huh7 cells assessed as reduction in HCV core protein expression by Western blotting analysis). Details: Hepacivirus hominis, Huh-7, dose 1-100 µM.
Assay type: functional, organism-based
Procedure, shortened: as §2

SMILES | Activity
CC1(C)C=Cc2cc(C3CC(=O)c4ccc(OCc5cn(Cc6ccc(Br)cc6)nn5)cc4O3)ccc2O1 (stereo not drawn) | Dose-Dependent Effect
CC1(C)C=Cc2cc(C3CC(=O)c4ccc(OCc5cn(Cc6ccc(F)cc6)nn5)cc4O3)ccc2O1 (stereo not drawn) | Dose-Dependent Effect
CC1(C)C=Cc2cc(C3CC(=O)c4ccc(OCc5cn(Cc6ccccc6Cl)nn5)cc4O3)ccc2O1 (stereo not drawn) | Dose-Dependent Effect

Each compound was assayed on Hepatitis C virus (assay: Antiviral activity against HCV pseudo-particle infected in human Huh-7 cells assessed as inhibition of viral entry at 10 uM incubated for 24 hrs prior to infection and measured after 48 hrs post infection by bright Glo-luciferase reporter gene assay). Details: not given.
Assay type: functional, Hepacivirus hominis, JFH-1
Set-up: scale not given: the % may be the effect or the level left
Procedure, shortened: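 Huh-7 cells (5 × 10³/well) pretreated with compound for 24 h, then infected with HCV pseudoparticles. Virus and compound washed out after 6 h of infection. Luciferase read with Bright-Glo reagent 48 h later.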

SMILES | Activity [%]
CC1(C)C=Cc2cc(C3CC(=O)c4ccc(OCc5cn(Cc6ccc(F)cc6)nn5)cc4O3)ccc2O1 (stereo not drawn) | 52
CC1(C)C=Cc2cc(C3CC(=O)c4ccc(OCc5cn(Cc6ccccc6Cl)nn5)cc4O3)ccc2O1 (stereo not drawn) | 34
